According to PubChem BioAssay AID588830 (Broad Institute, 2011):
Activity calls are given as the source filed them.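 Rule for the calls: active = fitted IC50 for falling signal at or below ten times the top tested dose; inconclusive = flat fit with 30 to 70% signal loss, or poor fit; inactive = the rest.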

Test system: ldlA[mSR-BI] CHO cells viability, CellTiter-Glo ATP, 3 h
Assay: short-term cytotoxicity in ldlA[mSR-BI] cells, dose response, cytotoxicity control for SR-BI HDL uptake inhibitor project, cell-based, CellTiter-Glo luminescence, 3 h, dry powder (AID 588830)
Method in brief: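 Test system – ldlA[mSR-BI] cells, scavenger receptor B1-expressing line · Buffer or medium – PSG and 10% FCS in Ham's F12 · Compound dosing – 8-concentration series per compound, added by pin transfer · Times – 3 h at 37 °C, then 10 min with reagent · Measured by – luminescence of cellular ATP via Cell Titer Glo reagent · Measure – cytotoxicity IC50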

## CCOc1ccccc1/C=C/c1onc(C)c1S(=O)(=O)N1CCC(C(=O)NC(C)(C)C)CC1
  IC50: > 70 µM (inactive)
